From ChEMBL document CHEMBL3779840, “Discovery of 2-((3-Amino-4-methylphenyl)amino)-N-(2-methyl-5-(3-(trifluoromethyl)benzamido)phenyl)-4-(methylamino)pyrimidine-5-carboxamide (CHMFL-ABL-053) as a Potent, Selective, and Orally Available BCR-ABL/SRC/p38 Kinase Inhibitor for Chronic Myeloid Leukemia” (J Med Chem, 2016)
The source made the active and inactive calls. The calls are words filed in the database; no cut-off is given here.

Columns and labels:
[1] = Antiproliferative activity against human MOLM14 cells assessed as cell viability after 72 hrs by CellTiter-Glo or CCK-8 assay; format: functional; details: MOLM-14, 72 h
[2] = target: T1, Bcr/Abl fusion protein (Homo sapiens) (UniProt P00519+P11274); experiment: Inhibition of BCR/ABL autophosphorylation at Y245 site in human KU812 cells at 300 nM after 1 hr by immunoblotting method; format: cell-based
T1 sequence (P00519 whole entry, looked up, the tested form may be a part): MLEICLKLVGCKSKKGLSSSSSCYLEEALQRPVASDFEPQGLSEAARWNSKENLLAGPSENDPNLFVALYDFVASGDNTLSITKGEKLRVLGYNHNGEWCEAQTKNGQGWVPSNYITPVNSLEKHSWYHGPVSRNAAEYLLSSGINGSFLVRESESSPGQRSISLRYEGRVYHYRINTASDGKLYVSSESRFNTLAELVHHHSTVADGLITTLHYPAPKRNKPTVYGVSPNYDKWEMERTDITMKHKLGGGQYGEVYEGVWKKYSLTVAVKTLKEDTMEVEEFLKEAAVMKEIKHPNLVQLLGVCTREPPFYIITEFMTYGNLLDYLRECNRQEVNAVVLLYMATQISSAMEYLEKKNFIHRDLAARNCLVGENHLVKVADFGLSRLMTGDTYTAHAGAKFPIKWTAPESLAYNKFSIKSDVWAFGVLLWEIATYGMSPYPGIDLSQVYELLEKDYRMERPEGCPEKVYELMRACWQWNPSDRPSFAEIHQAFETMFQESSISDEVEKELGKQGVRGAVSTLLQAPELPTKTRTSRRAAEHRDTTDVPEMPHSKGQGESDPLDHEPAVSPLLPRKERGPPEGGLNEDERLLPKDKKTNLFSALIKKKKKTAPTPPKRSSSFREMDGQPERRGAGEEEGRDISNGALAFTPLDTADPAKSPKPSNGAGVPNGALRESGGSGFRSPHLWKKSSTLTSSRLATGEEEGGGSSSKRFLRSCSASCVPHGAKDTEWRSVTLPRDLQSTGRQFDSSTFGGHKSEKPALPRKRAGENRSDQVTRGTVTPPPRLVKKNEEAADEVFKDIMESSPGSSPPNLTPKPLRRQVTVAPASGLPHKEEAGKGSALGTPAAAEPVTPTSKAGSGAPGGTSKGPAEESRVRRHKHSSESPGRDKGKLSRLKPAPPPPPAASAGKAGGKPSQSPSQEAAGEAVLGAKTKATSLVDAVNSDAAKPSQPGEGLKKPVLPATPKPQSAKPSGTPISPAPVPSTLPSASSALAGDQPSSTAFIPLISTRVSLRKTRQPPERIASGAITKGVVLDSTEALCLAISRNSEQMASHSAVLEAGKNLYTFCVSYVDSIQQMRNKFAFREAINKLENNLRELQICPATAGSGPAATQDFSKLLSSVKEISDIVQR
T1 sequence (P11274 whole entry, looked up, the tested form may be a part): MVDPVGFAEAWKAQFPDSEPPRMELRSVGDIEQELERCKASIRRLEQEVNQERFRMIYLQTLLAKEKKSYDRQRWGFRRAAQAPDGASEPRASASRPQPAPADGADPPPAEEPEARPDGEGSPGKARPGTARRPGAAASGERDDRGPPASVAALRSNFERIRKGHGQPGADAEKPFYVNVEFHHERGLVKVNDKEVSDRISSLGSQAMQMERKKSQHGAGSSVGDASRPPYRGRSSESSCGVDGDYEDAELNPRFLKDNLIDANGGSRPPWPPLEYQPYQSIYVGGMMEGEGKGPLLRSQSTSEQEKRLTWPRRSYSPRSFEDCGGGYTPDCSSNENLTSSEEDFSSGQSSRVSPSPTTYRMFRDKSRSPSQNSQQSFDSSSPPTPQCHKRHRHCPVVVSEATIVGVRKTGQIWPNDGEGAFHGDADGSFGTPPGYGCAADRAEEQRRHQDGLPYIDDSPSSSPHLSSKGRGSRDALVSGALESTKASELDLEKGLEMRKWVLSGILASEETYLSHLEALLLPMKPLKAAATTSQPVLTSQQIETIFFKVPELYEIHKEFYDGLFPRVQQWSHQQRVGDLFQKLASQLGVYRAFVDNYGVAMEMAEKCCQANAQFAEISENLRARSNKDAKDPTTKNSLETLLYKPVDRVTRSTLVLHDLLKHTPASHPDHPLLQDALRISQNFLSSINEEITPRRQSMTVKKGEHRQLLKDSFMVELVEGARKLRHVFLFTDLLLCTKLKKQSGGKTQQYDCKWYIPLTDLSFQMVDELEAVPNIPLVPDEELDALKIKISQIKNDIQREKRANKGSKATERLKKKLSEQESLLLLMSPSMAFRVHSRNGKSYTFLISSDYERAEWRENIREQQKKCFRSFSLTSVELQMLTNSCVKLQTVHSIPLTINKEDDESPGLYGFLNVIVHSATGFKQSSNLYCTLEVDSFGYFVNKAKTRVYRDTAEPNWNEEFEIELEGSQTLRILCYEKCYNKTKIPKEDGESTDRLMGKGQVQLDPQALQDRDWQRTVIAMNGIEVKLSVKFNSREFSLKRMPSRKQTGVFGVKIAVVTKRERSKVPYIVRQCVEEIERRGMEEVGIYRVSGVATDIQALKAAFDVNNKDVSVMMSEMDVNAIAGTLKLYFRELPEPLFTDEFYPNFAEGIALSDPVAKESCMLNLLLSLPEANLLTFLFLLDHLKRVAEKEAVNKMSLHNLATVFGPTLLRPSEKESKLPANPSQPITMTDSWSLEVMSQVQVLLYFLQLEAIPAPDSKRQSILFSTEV
Summary of the method: (§1)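 KU812, K562 and MEG-01 cells were exposed to compound at the indicated concentrations for 1 h. Whole-cell lysates were then analysed by Western blot for phosphorylated signaling proteins.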

[3] = target: T1, Bcr/Abl fusion protein (Homo sapiens); experiment: Inhibition of BCR/ABL autophosphorylation at Y245 site in human MEG01 cells at 300 nM after 1 hr by immunoblotting method; format: cell-based; details: MEG-01; summary of the method: as §1
[4] = target: T1, Bcr/Abl fusion protein (Homo sapiens); experiment: Inhibition of BCR/ABL in human KU812 cells assessed as downregulation of Stat5 phosphorylation at […] site after 1 hr by immunoblotting method; format: cell-based; summary of the method: as §1
[5] = target: T1, Bcr/Abl fusion protein (Homo sapiens); experiment: Inhibition of BCR/ABL in human MEG01 cells assessed as downregulation of ERK phosphorylation at Thr202/Tyr204 site after 1 hr by immunoblotting method; format: cell-based; details: MEG-01; summary of the method: as §1
[6] = target: Proto-oncogene tyrosine-protein kinase Src (Homo sapiens, UniProt P12931); experiment: Inhibition of SRC phosphorylation in human KU812 cells at 0.01 to 3 uM after 1 hr by immunoblotting method; format: cell-based
Proto-oncogene tyrosine-protein kinase Src, sequence (P12931 2-536 limits assumed): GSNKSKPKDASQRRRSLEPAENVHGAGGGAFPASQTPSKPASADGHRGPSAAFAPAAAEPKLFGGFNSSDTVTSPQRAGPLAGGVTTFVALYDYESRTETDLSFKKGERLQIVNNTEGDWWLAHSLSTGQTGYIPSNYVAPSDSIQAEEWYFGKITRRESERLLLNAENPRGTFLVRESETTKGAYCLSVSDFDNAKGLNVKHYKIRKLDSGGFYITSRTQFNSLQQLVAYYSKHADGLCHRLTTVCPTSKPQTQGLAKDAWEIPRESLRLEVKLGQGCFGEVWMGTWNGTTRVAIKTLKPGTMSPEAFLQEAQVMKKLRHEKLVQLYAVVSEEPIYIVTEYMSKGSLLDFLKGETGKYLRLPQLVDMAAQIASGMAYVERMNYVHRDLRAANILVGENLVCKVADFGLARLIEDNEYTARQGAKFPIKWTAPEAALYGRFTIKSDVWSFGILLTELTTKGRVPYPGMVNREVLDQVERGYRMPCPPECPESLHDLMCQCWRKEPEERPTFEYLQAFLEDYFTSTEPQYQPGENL
Summary of the method: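 Cells were treated for 1 h at the indicated concentrations. Whole-cell lysates were then analysed by Western blot for phosphorylation of signalling proteins in the BCR-ABL pathway.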

[7] = Half life in Sprague-Dawley rat at 1 mg/kg, iv; format: ADME, organism-based; details: in vivo
[8] = Tmax in Sprague-Dawley rat at 1 mg/kg, iv; format: ADME, organism-based; details: in vivo
[9] = Cmax in Sprague-Dawley rat at 10 mg/kg, po; format: ADME, organism-based; parameters: dose 10 mg/kg, route oral; details: in vivo
[10] = AUC(0 to t) in Sprague-Dawley rat at 10 mg/kg, po; format: ADME, organism-based; details: in vivo
[11] = AUC(0 to infinity) in Sprague-Dawley rat at 1 mg/kg, iv; format: ADME, organism-based; parameters: dose 1 mg/kg, route intravenous, time infinity; details: in vivo
[12] = Oral bioavailability in Sprague-Dawley rat at 10 mg/kg; format: ADME, organism-based; details: in vivo
K562 [13] = experiment: Antitumor activity against human K562 cells xenografted in nu/nu mouse assessed as reduction in tumor growth administered through oral gavage after 16 days of continuous administration; format: functional
Summary of the method: (§2)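 Female nu/nu mice bore established K562 xenografts and received daily oral dosing at 25.0 or 50.0 mg/kg/d, or vehicle, starting when tumors reached 200 to 400 mm3, for 16 days. Groups had 5 animals; data are mean ± SEM. Tumor size and body weight were normalized to initial values, and final tumor weight was recorded. Tumor tissue was stained with HE, Ki-67 and TUNEL.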

Mus musculus = experiment: Toxicity in nu/nu mouse xenografted with K562 cells assessed as mortality at 25 and 50 mg/kg/day, qd administered through oral gavage for 16 days measured every day during compound dosing; format: organism-based; details: in vivo, 384 h
Summary of the method: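 Female nu/nu mice carrying established K562 xenografts received oral treatment once daily at 25.0 or 50.0 mg/kg/d, or vehicle, starting when tumours reached 200 to 400 mm3. There were 5 animals per group and dosing lasted 16 days. Body weight was expressed relative to initial weight (set as 100%), and mortality was recorded. Data are given as mean ± SEM.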

K562 [14] = experiment: Antiproliferative activity against human K562 cells xenografted in nu/nu mouse at 25 and 50 mg/kg/day, qd administered through oral gavage measured after 16 days by Ki-67 staining-based immunohistochemical analysis; format: functional, organism-based; summary of the method: as §2
K562 [15] = experiment: Antiproliferative activity against human K562 cells xenografted in nu/nu mouse at 25 and 50 mg/kg/day, qd administered through oral gavage measured after 16 days by hematoxylin/eosin staining-based assay; format: functional, organism-based; summary of the method: as §2
[16] = target: T2, Epithelial discoidin domain-containing receptor 1 (Homo sapiens, UniProt Q08345); experiment: Inhibition of partial length human wild type DDR1 expressed in bacterial expression system assessed as residual activity at 1 uM relative to control
T2 sequence (Q08345 whole entry, the tested form may be a part): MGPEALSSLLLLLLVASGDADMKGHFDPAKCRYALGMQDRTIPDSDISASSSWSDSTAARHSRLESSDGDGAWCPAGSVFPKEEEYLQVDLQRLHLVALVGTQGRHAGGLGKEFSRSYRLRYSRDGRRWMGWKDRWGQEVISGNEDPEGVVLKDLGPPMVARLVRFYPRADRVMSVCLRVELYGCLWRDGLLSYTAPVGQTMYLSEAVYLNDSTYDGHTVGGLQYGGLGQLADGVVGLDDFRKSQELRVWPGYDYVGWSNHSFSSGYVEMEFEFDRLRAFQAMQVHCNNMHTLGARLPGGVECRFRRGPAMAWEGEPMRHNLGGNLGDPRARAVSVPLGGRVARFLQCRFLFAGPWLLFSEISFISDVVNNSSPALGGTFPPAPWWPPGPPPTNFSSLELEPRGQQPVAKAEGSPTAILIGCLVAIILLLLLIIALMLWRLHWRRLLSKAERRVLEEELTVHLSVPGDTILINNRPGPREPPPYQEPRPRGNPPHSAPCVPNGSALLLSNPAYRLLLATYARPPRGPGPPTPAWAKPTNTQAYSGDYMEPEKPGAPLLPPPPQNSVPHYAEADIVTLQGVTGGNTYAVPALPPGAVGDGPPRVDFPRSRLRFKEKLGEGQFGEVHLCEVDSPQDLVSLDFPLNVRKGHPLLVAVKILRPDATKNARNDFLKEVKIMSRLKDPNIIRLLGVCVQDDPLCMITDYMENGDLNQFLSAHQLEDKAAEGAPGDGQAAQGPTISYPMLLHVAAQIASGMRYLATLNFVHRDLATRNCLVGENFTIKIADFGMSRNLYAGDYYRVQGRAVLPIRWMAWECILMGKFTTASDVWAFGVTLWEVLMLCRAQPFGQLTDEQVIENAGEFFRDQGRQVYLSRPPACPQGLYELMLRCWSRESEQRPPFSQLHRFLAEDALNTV

[17] = target: T3, Discoidin domain-containing receptor 2 (Homo sapiens) (UniProt Q16832); experiment: Inhibition of partial length human wild type DDR2 expressed in mammalian expression system assessed as residual activity at 1 uM relative to control
T3 sequence (whole entry): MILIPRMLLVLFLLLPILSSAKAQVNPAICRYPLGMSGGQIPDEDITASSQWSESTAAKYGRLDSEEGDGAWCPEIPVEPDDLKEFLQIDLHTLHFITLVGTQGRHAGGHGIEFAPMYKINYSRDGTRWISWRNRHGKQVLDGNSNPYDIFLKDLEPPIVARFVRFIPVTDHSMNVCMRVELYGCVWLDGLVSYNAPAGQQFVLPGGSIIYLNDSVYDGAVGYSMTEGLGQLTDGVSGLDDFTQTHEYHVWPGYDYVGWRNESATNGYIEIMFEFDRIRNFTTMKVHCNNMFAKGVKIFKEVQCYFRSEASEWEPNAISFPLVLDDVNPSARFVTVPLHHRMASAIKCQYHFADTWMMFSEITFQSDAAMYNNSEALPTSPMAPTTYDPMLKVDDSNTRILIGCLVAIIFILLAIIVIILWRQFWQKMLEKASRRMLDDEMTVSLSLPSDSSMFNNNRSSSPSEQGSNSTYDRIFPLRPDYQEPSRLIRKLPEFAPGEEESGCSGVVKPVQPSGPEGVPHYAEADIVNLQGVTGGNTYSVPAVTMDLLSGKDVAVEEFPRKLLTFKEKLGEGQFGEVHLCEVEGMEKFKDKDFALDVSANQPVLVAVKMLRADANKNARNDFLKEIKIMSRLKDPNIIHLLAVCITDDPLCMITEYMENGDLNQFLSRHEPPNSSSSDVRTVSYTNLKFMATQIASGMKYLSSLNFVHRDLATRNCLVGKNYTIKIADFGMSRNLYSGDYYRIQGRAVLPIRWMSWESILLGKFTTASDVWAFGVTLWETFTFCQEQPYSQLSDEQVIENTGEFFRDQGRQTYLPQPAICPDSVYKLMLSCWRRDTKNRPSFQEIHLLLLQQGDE

[18] = target: Ephrin type-A receptor 8 (Homo sapiens) (UniProt P29322); experiment: Inhibition of partial length human wild type EPHA8 expressed in bacterial expression system assessed as residual activity at 1 uM relative to control
[19] = target: Ephrin type-B receptor 6 (Homo sapiens) (UniProt O15197); experiment: Inhibition of partial length human wild type EPHB6 expressed in mammalian expression system assessed as residual activity at 1 uM relative to control
Ephrin type-B receptor 6 (Homo sapiens), sequence (O15197 whole entry, the tested form may be a part): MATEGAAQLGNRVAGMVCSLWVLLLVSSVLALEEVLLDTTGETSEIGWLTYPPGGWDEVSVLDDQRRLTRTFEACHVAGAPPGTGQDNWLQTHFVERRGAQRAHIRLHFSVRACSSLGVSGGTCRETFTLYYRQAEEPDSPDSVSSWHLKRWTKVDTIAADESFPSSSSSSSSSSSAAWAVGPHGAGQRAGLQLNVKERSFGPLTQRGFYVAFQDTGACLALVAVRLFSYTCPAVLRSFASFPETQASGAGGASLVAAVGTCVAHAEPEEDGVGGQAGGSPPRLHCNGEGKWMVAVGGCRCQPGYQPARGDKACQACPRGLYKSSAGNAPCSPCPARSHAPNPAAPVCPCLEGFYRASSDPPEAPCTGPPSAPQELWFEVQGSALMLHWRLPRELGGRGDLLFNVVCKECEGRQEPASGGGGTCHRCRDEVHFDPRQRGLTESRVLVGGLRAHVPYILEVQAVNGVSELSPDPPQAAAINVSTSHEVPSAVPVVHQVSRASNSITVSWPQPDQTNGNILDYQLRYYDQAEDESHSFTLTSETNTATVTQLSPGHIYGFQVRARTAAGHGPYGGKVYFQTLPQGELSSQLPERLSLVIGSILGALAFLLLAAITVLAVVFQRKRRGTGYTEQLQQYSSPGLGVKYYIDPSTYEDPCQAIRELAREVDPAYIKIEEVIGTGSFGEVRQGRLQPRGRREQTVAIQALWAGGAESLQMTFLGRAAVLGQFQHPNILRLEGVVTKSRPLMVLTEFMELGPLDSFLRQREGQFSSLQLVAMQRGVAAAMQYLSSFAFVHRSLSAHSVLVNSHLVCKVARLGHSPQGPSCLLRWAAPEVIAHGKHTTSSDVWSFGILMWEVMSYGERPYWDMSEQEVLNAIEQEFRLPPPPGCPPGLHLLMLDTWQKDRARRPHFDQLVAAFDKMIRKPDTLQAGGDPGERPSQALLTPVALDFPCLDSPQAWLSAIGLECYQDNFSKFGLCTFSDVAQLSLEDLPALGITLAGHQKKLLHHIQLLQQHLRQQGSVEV

[20] = target: T2, Epithelial discoidin domain-containing receptor 1; details: BaF3
[21] = target: Tyrosine-protein kinase Lck (Homo sapiens) (UniProt P06239); details: BaF3
[22] = test system: Bcr/Abl fusion protein (Homo sapiens), P00519+P11274 [F317L]; details: BaF3
[23] = test system: Bcr/Abl fusion protein (Homo sapiens), P00519+P11274 [M351T]; details: BaF3

## CNc1nc(Nc2ccc(C)c(N)c2)ncc1C(=O)Nc1cc(NC(=O)c2cccc(C(F)(F)F)c2)ccc1C
[1]
  GI50: > 10000 nM
[2]
  inhibition: Active
[3]
  inhibition: Active
[4]
  inhibition: Dose-dependent effect
[5]
  inhibition: Dose-dependent effect
[6]
  inhibition: inactive
[7]
  half-life: 2.82 h
[8]
  Tmax: 1.2 min
[9]
  Cmax: 368 ng/mL
[10]
  AUC(0-t): 1720 ng·h/mL
[11]
  AUC(0-inf): 721 ng·h/mL
[12]
  bioavailability: 24.2%
K562 [13]
  TGI: Dose-dependent effect
Mus musculus
  Activity: Non-toxic
K562 [14]
  Activity: Active
K562 [15]
  Activity: Active
[16]
  Activity: 0%
[17]
  Activity: 0%
[18]
  Activity: 0.8%
[19]
  Activity: 0.95%
[20]
  GI50: 3300 nM
[21]
  GI50: 600 nM
[22]
  GI50: 45 nM
[23]
  GI50: 45 nM
